How the values were obtained:
[1] = target: full-length A3G Cys321 (Homo sapiens, UniProt Q9HC16); test: LC-MS/MS of tryptic peptides of inhibitor-treated A3G; assay type: binding; conditions: full-length A3G incubated with compound, in-gel trypsin digestion
[2] = target: A3G-C308A (Homo sapiens, UniProt Q9HC16, C308A); test: deaminase assay with A3G-C308A mutant; assay type: biochemical; conditions: varying concentrations, parallel to wildtype A3G
In short: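 Full-length human A3G-C308A-mycHis and wildtype A3G were purified from HEK293T cells via the C-terminal His6 tag and assayed in parallel over varying test compound concentrations. Enzyme was diluted in Tris pH 7.4 buffer with protease inhibitors, then incubated 2 h at 37 °C with 10 pmol 6-FAM/TAMRA ssDNA and UDG. NaOH was added for 30 min at 37 °C, then neutralised. Fluorescence read at ex 490/em 520 nm.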

[3] = target: A3G-ssDNA complex (Homo sapiens, UniProt Q9HC16); test: EMSA of A3G-ssDNA complex formation; assay type: binding; conditions: 0.64 μM A3G, 0.08 μM ssDNA, 50 μM compound, dose response 2, 5, 10 μM
Sequence of A3G-ssDNA complex (Q9HC16 whole entry, one chain of several): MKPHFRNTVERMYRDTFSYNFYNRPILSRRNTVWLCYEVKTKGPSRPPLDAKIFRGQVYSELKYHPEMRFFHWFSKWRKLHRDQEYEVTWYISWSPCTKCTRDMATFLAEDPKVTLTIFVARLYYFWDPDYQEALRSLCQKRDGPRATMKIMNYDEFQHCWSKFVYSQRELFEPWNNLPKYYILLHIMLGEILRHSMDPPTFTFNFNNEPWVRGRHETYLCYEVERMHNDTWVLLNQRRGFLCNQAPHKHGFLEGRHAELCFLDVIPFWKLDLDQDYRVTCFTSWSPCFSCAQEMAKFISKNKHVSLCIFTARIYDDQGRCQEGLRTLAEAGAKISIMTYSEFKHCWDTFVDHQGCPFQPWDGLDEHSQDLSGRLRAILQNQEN

[4] = target: HIV-1 RNase H (Human immunodeficiency virus type 1 group M subtype B, UniProt P04585); test: HIV-1 RNase H inhibition assay; assay type: biochemical; conditions: read-out: IC50 Values RNase H; A3G inhibitors, this study
[5] = target: A3G C321A (Homo sapiens, UniProt Q9HC16, C321A); test: deaminase assay with A3G-C321A mutant; assay type: biochemical; conditions: dose response, parallel to wildtype A3G
Sequence of A3G C321A (Q9HC16 whole entry C321A): as the sequence (Q9HC16 whole entry, one chain of several) above, with C321A counted along it
In short: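 Wildtype A3G and the C321A mutant were purified side by side as myc-His proteins (>80% homogeneity) from HEK293T cells and tested at varying test compound concentrations. Reactions ran 2 h at 37 °C with 6-FAM/TAMRA ssDNA and UDG, followed by NaOH cleavage, neutralisation and fluorescence at 490/520 nm. Triplicates were normalised to DMSO-only controls and given as mean with SD.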

[6] = target: E. coli uracil DNA glycosylase (UDG) (Escherichia coli, UniProt P12295); test: UDG assay; assay type: biochemical; conditions: read-out: IC50 Values UDG; no deaminase, uracil ssDNA substrate
Sequence of E. coli uracil DNA glycosylase (UDG) (P12295 whole entry): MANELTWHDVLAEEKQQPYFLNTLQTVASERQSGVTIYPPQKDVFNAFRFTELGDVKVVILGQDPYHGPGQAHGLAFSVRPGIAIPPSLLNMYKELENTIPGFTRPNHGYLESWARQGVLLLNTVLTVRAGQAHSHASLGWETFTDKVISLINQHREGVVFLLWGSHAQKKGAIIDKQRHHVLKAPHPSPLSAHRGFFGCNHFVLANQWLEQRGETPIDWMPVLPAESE

[7] = target: human A3G (APOBEC3G) (Homo sapiens, UniProt Q9HC16); test: fluorescence-based ssDNA cytosine deaminase assay, A3G; assay type: biochemical; conditions: read-out: IC50 Values A3G; dose response, purified full-length A3G-mycHis
Sequence of human A3G (APOBEC3G) (Q9HC16 whole entry): as the sequence (Q9HC16 whole entry, one chain of several) above

[8] = target: human A3A (APOBEC3A) (Homo sapiens, UniProt P31941); test: fluorescence-based ssDNA cytosine deaminase assay, A3A; assay type: biochemical; conditions: read-out: IC50 Values A3A; dose response, purified A3A-mycHis
Sequence of human A3A (APOBEC3A) (P31941 whole entry): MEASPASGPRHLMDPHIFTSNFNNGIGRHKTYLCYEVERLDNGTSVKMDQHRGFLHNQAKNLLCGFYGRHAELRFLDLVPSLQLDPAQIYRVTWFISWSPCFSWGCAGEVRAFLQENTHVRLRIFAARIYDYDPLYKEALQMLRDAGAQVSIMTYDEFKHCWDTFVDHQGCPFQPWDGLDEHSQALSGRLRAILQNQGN

[9] = tested on: murine model of diabetes; conditions: oral dosing; cited from earlier work

Sequence of full-length A3G Cys321 (Q9HC16 whole entry): as the sequence (Q9HC16 whole entry, one chain of several) above
Sequence of A3G-C308A (Q9HC16 whole entry C308A): as the sequence (Q9HC16 whole entry, one chain of several) above, with C308A counted along it

With `CN(N=O)c1ccc(O)c(O)c1` [MN30, Methyl-3,4-dephostatin] the “mass addition to C321 containing tryptic peptide (covalent modification)” value [1] was 167.11 Da, the “susceptibility of A3G-C308A deaminase activity to inhibition” value [2] was “wildtype susceptibility” and the “inhibition of A3G's ssDNA binding activity (A3G-ssDNA complex formation)” value [3] was “no inhibition”. The IC50 [4] was over 25 µM, the “susceptibility of A3G C321A deaminase activity to inhibition” value [5] was “fully resistant” and the IC50 [6] was over 200 µM. For the same compound, the IC50 [7] was 9.1 µM, the IC50 [8] was over 200 µM and the “efficacy in a murine model of diabetes” value [9] was “demonstrated efficacy”.
